Measurements taken from ChEMBL document CHEMBL1914440, “Discovery of potent, selective, and orally bioavailable alkynylphenoxyacetic acid CRTH2 (DP2) receptor antagonists for the treatment of allergic inflammatory diseases” (J Med Chem, 2011).
≈ marks a conversion by molar mass, not a printed value.

What was measured:
[1] = Apparent permeability across human Caco2 cells at 1 uM after 2 hrs by LC/MS/MS analysis; format: ADME, cell-based; conditions: Caco-2
[2] = biological target: T1, Prostaglandin D2 receptor 2 (Homo sapiens, UniProt Q9Y5Y4); assay: Displacement of [3H]PGD2 from human CRTH2 expressed in chinese hamster CHO cells by liquid scintillation counting; format: cell-based
T1 sequence (Q9Y5Y4 whole entry): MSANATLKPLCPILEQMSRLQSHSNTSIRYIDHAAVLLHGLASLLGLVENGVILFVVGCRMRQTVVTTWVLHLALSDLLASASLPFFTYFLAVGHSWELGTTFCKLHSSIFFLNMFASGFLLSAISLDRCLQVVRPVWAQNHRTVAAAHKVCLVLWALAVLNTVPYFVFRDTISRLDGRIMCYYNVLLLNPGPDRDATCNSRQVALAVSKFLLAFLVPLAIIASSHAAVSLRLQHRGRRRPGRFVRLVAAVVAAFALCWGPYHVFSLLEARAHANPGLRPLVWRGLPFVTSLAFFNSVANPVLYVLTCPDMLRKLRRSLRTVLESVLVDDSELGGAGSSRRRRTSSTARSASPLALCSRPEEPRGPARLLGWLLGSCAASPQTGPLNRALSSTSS
How it was run: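 Scintillation proximity competition assay: 2–5 μg human CRTH2 cell membranes, 1.5 nM [3H]PGD2, WGA-SPA beads, 10 mM HEPES/KOH pH 7.4, 10 mM MnCl2, protease inhibitors, 1% DMSO; 90 min, room temperature, shaking. Nonspecific binding defined with 1 μM PGD2. Ki by Cheng–Prusoff, mean of ≥3 independent dose–response experiments.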

[3] = Clearance in BALB/c mouse at 5 mg/kg, po by LC/MS/MS analysis; format: ADME, organism-based; parameters: dose 5 mg/kg, route oral; conditions: in vivo
[4] = Percentage unbound in rat plasma; format: ADME, cell-free
[5] = Half life in Sprague-Dawley rat at 1 mg/kg, iv and 5 mg/kg, po by LC/MS/MS analysis; format: ADME, organism-based; conditions: in vivo
[6] = Intrinsic clearance in human liver microsomes assessed per mg of protein at 1 uM by LC/MS/MS analysis; format: ADME, Microsome
[7] = Half life in BALB/c mouse at 1 mg/kg, iv and 5 mg/kg, po by LC/MS/MS analysis; format: ADME, organism-based; conditions: in vivo
[8] = Intrinsic clearance in rat liver microsomes assessed per mg of protein at 1 uM by LC/MS/MS analysis; format: ADME, Microsome
[9] = Thermodynamic solubility of the compound in 50 mM phosphate buffered saline at pH 7.4; format: physicochemical; conditions: read-out: Therm_solubility
How it was run: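 Thermodynamic solubility measured in 50 mM PBS at pH 7.4.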

[10] = Percentage unbound in mouse plasma; format: ADME, cell-free
[11] = Percentage unbound in human plasma; format: ADME, cell-free
[12] = biological target: T2, Prostaglandin D2 receptor 2 (Homo sapiens) (UniProt Q9Y5Y4); assay: Partial agonist activity at human CRTH2 expressed in chinese hamster CHO cells by cellular dielectric spectroscopy relative to PGD2; format: functional, cell-based
T2 sequence (whole entry): T1 sequence (Q9Y5Y4 whole entry)
How it was run: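 CHO-CRTH2 cells seeded at 100000/well, grown 24 h at 37 °C, washed into HBSS/10 mM HEPES pH 7.4 with 1% DMSO; impedance recorded. Agonism: compound alone, 25 min read. Antagonism: PGD2 at EC80 added to cell–compound mixture, 25 min read. Run with 0.1% BSA.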

[13] = AUC in BALB/c mouse at 1 mg/kg, po; format: ADME, organism-based; parameters: dose 1 mg/kg, route oral; conditions: plasma
[14] = Oral bioavailability in BALB/c mouse at 5 mg/kg by LC/MS/MS analysis; format: ADME, organism-based; conditions: in vivo
How it was run: (§1)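 Mouse PK after a 5 mg/kg oral dose.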

[15] = AUC in BALB/c mouse at 5 mg/kg, po; format: ADME, organism-based; parameters: dose 5 mg/kg, route oral; conditions: plasma; how it was run: as §1

| SMILES | Papp at 2 h, 1 µM [1] [×10⁻⁶ cm/s] | Ki [2] [nM] | CL/F [3] [mL/min/kg] | fraction unbound [4] | half-life [5] [min] | microsomal CLint at 1 µM [6] [µL/min/mg] | half-life [7] [min] | microsomal CLint at 1 µM [8] [µL/min/mg] | solubility thermodynamic [9] [µg/mL] | fraction unbound [10] | fraction unbound [11] | Emax [12] [%] | AUC [13] [ng·h/mL] | bioavailability [14] [%] | AUC [15] [ng·h/mL] |
| --- | --- | --- | --- | --- | --- | --- | --- | --- | --- | --- | --- | --- | --- | --- | --- |
| O=C(O)COc1ccc(C(F)(F)F)cc1C#Cc1ccccc1Cl |  | 12 |  |  |  |  |  |  |  |  |  | 60 |  |  |  |
| CCCS(=O)(=O)c1cccc(C#Cc2cc(C#N)ccc2OCC(=O)O)c1 |  | 21 |  |  |  |  |  |  |  |  |  | 30 |  |  |  |

Now those with a lower Ki [2], led by results:

| Papp at 2 h, 1 µM [1] [×10⁻⁶ cm/s] | Ki [2] [nM] | CL/F [3] [mL/min/kg] | fraction unbound [4] | half-life [5] [min] | microsomal CLint at 1 µM [6] [µL/min/mg] | half-life [7] [min] | microsomal CLint at 1 µM [8] [µL/min/mg] | solubility thermodynamic [9] [µg/mL] | fraction unbound [10] | fraction unbound [11] | Emax [12] [%] | AUC [13] [ng·h/mL] | bioavailability [14] [%] | AUC [15] [ng·h/mL] | SMILES |
| --- | --- | --- | --- | --- | --- | --- | --- | --- | --- | --- | --- | --- | --- | --- | --- |
| 11.8 | 9 | 5 | 0.01 | 264 | 11 | 132 | < 10 | 760 (≈ 1930 µM) | 0.024 | 0.008 |  |  |  |  | CCCS(=O)(=O)c1cccc(C#Cc2cc(Cl)ccc2OCC(=O)O)c1 |
|  | 3.5 | 11.7 | 0.003 |  |  |  |  |  | 0.025 | 0.007 |  | 1390 | 141 |  | CS(=O)(=O)c1ccc(Cl)c(C#Cc2cc(Cl)ccc2OCC(=O)O)c1 |
|  | 5 | 23.3 | 0.014 |  | 14 |  | 18 |  | 0.027 | 0.017 | 10 |  | 49 | 1800 | Cc1ccc(S(C)(=O)=O)cc1C#Cc1cc(Cl)ccc1OCC(=O)O |
